In paper PMC8026699 (Cancer research, 2021):

What was measured:
[1] = tested on: cytosolic AcCoA metabolism (UDP-GlcNAc); test: 13C2-acetate labeling of UDP-GlcNAc in cells; format: cell-based
Procedure, shortened: (§1)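 Cells grown 24 h in serum-like modified Eagle's medium (SMEM) with 0.1 mM uniformly labeled 13C2-acetate. Conditions were normoxia with 10% dialyzed FBS (N10) or 1% O2 hypoxia with 1% dialyzed FBS (H1). Vehicle or test compound present. Cells washed in ice-cold PBS and extracted with methanol/acetonitrile/water (5:3:2) at 4°C for 5 min. Cleared extracts analysed by HILIC LC-MS on a Q Exactive HF-X.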

SKBr3 cells = test: 13C2-acetate labeling of palmitate in SKBr3 cells; format: cell-based, human; details: SKBr3, 100 μM 13C2-acetate, 24 hr, N10 and H1 conditions
Procedure, shortened: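 SKBr3 cells were grown 24 h in serum-like modified Eagle's medium with 100 μM 13C2-acetate, either in N10 (normoxia, 10% dialyzed FBS) or H1 (1% O2, 1% dialyzed FBS), with vehicle or test compound. Lipids were extracted with methanol/chloroform/PBS, saponified in 0.3 M KOH in 90% methanol at 70°C for 1 h, then hexane-extracted. Palmitate labeling was measured by C18 LC-MS; mean ± S.D., n = 3.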

recombinant human ACSS2 = recombinant human ACSS2 (Homo sapiens, UniProt Q9NR19); test: TranScreener AMP biochemical assay of ACSS2 activity; details: ratio of IC50 values
Procedure, shortened: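 Recombinant human ACSS2 at 3 nM in 30 mM HEPES pH 7.4, 140 mM NaCl, 2 mM MgCl2, 2 mM DTT, 0.005% Brij35. Test compound serially diluted in DMSO. Final substrates: 5 mM acetate, 50 μM ATP, 5 μM CoA; 120 min incubation. AMP detected by Tb-anti-AMP antibody/tracer TR-FRET after 30 min. Percent inhibition normalized to no-enzyme (100%) and DMSO (0%) wells; IC50 curves fitted from replicates.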

[2] = Pharmacokinetic analysis in CD-1 mice; format: in vivo, mouse; details: oral gavage 30 mg/kg, intravenous 2 mg/kg, intraperitoneal 10 mg/kg
Procedure, shortened: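 Formulation: 10% DMSO, 10% Solutol, 80% PBS. Dosing in CD-1 mice based on 28 g average weight. Three mice per time point; trunk blood collected into K2-EDTA and kept on wet ice until centrifugation. Plasma extracted in acetonitrile/water with tolbutamide internal standard, centrifuged, supernatant analysed by LC-MS. Mean ± S.D.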

A7C11 tumors = test: A7C11 tumor growth in mice; format: in vivo, mouse; details: A7C11 (ACSS2 low) tumors
Procedure, shortened: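 Parental or CRISPR-Cas9 sgAcss2 cells (lentiviral, blasticidin-selected pools) implanted subcutaneously into 5–6-week-old female NSG mice in PBS:Matrigel: A7C11 at 5×10^5, Brpkp110 at 5×10^5. Calipers read tumors three times weekly. Volume = (L × W²)/2, L being the longer measurement; not blinded.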

[3] = Body weight in tumor xenograft studies; format: in vivo, mouse; details: 100 mg/kg daily IP or oral gavage vs vehicle
Procedure, shortened: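 Female NSG mice, 5–6 weeks old, carried subcutaneous tumours in PBS:Matrigel (BT474 with a 17β-estradiol pellet; MDA-MB-468, WHIM12, A7C11, Brpkp110) or BT474 mammary fat-pad orthografts. After tumour establishment, mice were randomized and dosed daily by IP injection or oral gavage. Groups received vehicle (10% DMSO, 20% solutol, 70% water containing 0.5% Tween20) or test compound at 100 mg/kg.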

Brpkp110 cells = test: 13C6-glucose dependent palmitate synthesis in Brpkp110 cells; format: cell-based, mouse; details: Brpkp110, normoxia, 10% dialyzed FBS
Procedure, shortened: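 Cells grown 4 h under normoxia in SMEM with 10% dialyzed FBS and 5.5 mM uniformly labeled 13C6-glucose. Lipids extracted with methanol/chloroform/PBS and saponified in 0.3 M KOH in 90% methanol at 70°C for 1 h. Fatty acids recovered into hexane and palmitate labeling measured by C18 reverse-phase LC-MS.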

Brpkp110 tumors = test: Brpkp110 tumor growth in NSG mice; format: in vivo, mouse
Procedure, shortened: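 Brpkp110 cells (5×10^5 in PBS:Matrigel) implanted subcutaneously in 5–6-week-old female NSG mice, then randomized. Daily dosing: vehicle (10% DMSO, 20% solutol, 70% water with 0.5% Tween20) or 100 mg/kg test compound. Volume (L × W²)/2 from calipers thrice weekly. Resected tumors: formalin-fixed, paraffin-embedded, citrate steam retrieval, H2O2 block, Ki67 antibody, DAB with hematoxylin counterstain.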

ACSS1 in BT474 cells = test: 13C2-acetate labeling of citrate in BT474 cells; format: cell-based, human
Procedure, shortened: as §1

recombinant human ACSS1 = molecular target: T1, recombinant human ACSS1 (Homo sapiens, UniProt Q9NUB1); test: TranScreener AMP biochemical assay of ACSS1 activity; details: regardless of the substrate (acetate or propionate)
T1 sequence (Q9NUB1 38-689): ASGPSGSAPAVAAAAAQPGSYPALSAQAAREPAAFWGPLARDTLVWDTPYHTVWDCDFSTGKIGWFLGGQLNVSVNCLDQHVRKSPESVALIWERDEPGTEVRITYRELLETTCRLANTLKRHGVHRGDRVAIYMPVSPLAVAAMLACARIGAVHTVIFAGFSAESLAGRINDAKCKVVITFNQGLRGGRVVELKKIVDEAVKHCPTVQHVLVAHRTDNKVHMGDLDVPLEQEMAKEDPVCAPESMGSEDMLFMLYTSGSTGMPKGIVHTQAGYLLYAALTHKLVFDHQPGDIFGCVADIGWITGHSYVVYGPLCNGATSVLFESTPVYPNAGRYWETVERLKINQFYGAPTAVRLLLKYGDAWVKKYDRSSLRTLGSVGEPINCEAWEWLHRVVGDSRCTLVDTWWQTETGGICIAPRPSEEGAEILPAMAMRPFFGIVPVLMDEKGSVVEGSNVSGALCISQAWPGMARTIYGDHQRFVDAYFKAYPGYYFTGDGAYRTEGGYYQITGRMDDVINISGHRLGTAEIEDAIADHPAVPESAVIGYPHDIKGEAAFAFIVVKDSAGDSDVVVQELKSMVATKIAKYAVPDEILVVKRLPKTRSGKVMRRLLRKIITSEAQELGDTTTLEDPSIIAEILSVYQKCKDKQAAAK
Procedure, shortened: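 Test compound was serially diluted in DMSO and added to ACSS1 (2 nM) or ACSS3 (25 nM). Acetate reaction: HEPES pH 7.4 buffer with 140 mM NaCl; final 5 mM acetate, 50 μM ATP, 5 μM CoA. Propionate reaction: HEPES/KCl/CHAPS buffer; final 5 mM propionate, 10 μM ATP, 100 μM CoA. Incubation 120 min, then AMP detected by terbium-antibody/tracer TR-FRET after 30 min. Percent inhibition was set against no-enzyme and DMSO controls.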

recombinant human ACSS2, sequence (Q9NR19 whole entry): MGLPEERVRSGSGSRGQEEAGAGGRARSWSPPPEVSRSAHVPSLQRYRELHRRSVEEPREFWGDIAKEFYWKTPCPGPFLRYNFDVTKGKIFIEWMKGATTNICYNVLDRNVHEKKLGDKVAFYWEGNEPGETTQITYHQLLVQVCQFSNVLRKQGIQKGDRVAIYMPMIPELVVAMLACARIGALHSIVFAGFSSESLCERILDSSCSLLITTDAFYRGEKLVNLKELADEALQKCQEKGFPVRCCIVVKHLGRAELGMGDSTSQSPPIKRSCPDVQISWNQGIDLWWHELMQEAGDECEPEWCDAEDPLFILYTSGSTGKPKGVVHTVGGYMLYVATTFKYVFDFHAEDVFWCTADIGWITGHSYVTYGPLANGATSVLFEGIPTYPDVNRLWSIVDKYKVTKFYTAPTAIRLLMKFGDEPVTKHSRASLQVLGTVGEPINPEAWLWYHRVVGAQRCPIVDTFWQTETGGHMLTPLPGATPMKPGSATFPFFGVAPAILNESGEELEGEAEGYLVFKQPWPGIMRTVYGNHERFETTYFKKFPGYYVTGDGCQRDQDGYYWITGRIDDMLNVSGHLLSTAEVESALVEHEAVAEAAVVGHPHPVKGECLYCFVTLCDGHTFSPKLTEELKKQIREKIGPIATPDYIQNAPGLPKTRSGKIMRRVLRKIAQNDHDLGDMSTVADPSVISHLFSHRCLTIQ

CCn1c(C(O)(c2ccccc2)c2ccccc2)nc2ccc(C(=O)NC[C@@H](C)O)cc21 [VY-3-135, (R)-1-ethyl-2-(hydroxydiphenylmethyl)-N-(2-hydroxypropyl)-1H-benzo[d]imidazole-6-carboxamide]
incorporation of 13C2-acetate into UDP-GlcNAc [1]: blocked incorporation | fatty acid (palmitate) synthesis from 13C2-acetate (SKBr3 cells): completely blocked fatty acid synthesis from acetate | potency relative to VY-3-249 (recombinant human ACSS2): ~30 fold | absorption [2]: completely absorbed by all routes of administration | exposure [2]: good exposure | tumor growth (A7C11 tumors): but not WHIM12 and A7C11 tumors | body weight [3]: No significant differences in body weight | 13C6-glucose dependent palmitate synthesis (Brpkp110 cells): did not affect | tumor growth (Brpkp110 tumors; Brpkp110 (ACSS2 high), 100 mpk daily IP): marked inhibition | Ki67 staining of tumors (proliferation) (Brpkp110 tumors; Brpkp110 tumors): less proliferative | 13C2-acetate labeling of citrate (ACSS1 in BT474 cells; BT474, H1 conditions, 24 hr): did not decrease | M+2 citrate (acetate contribution to the TCA cycle) (ACSS1 in BT474 cells; BT474, hypoxia and low serum stressed cells): increased M+2 citrate | inhibitory activity towards ACSS1 (recombinant human ACSS1): neither VY-3-249 nor VY-3-135 displayed any inhibitory activity
